Laboratory results reported in ChEMBL document CHEMBL1124656, “Synthesis and biological evaluation of de(acetylglucosaminyl)didehydrodeoxy derivatives of teicoplanin antibodies” (J Med Chem, 1989).
Converted amounts (≈) assume the structure as drawn.

What was measured:
Streptococcus pyogenes [1] = experiment: Minimum inhibitory concentration administered subcutaneously against Streptococcus pyogenes C203 in mouse; details: sc
Streptococcus pyogenes [2] = experiment: Minimum inhibitory concentration against Streptococcus pyogenes C 203 evaluated in vitro; type: functional
Method in brief: (§1)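 Twofold broth microdilution in Difco Todd-Hewitt broth, final inoculum ~10⁴ cfu/mL, overnight at 37 °C. MIC (μg/mL) was read as the lowest concentration showing no visible growth.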

Staphylococcus aureus = experiment: Minimum inhibitory concentration against Staphylococcus aureus Tour evaluated in vitro; type: functional
Method in brief: (§2)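 Twofold broth microdilution in Oxoid Iso-Sensitest broth, final inoculum ~10⁴ cfu/mL, overnight at 37 °C. MIC (μg/mL) was read as the lowest concentration with no visible growth. Coagulase-negative staphylococci were identified by API STAPH per Kloos and Schleifer.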

Enterococcus faecalis = experiment: Minimum inhibitory concentration against Streptococcus faecalis ATCC 7080 evaluated in vitro; type: functional
Method in brief: as §2

[3] = Association constant of compound was evaluated at pH 9; type: ADME
Method in brief: (§3)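 UV difference spectroscopy: Ac₂-L-Lys-D-Ala-D-Ala was added to antibiotic at 30 μM (initial) in 10% MeOH/sodium phosphate buffer (pH 5 or pH 9). Double-beam spectrophotometer, 4-cm nonthermostated cells, 24 ± 2 °C. ΔA was monitored at 294 nm, and Ka was taken from the slope of a Scatchard plot.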

Streptococcus pneumoniae = experiment: Minimum inhibitory concentration against Streptococcus pneumoniae UC 41 evaluated in vitro; type: functional
Method in brief: as §1

[4] = system: Staphylococcus epidermidis; experiment: Minimum inhibitory concentration against Staphylococcus epidermis ATCC 12228 evaluated in vitro; type: functional
Method in brief: as §2

[5] = Association constant of compound was evaluated at pH 5; type: ADME
Method in brief: as §3

[6] = system: Staphylococcus epidermidis; experiment: Minimum inhibitory concentration against Staphylococcus epidermis L1378 evaluated in vitro; type: functional
Method in brief: as §2

Staphylococcus warneri = experiment: Minimum inhibitory concentration against Staphylococcus warneri L1375 evaluated in vitro; type: functional
Method in brief: as §2

[7] = system: Staphylococcus haemolyticus; experiment: Minimum inhibitory concentration against Staphylococcus haemolyticus L1520 evaluated in vitro; type: functional
Method in brief: as §2

Staphylococcus simulans [8] = experiment: Minimum inhibitory concentration against Staphylococcus simulans L785 evaluated in vitro; type: functional
Method in brief: as §2

Staphylococcus simulans [9] = experiment: Minimum inhibitory concentration against Staphylococcus simulans L1142 evaluated in vitro; type: functional
Method in brief: as §2

Staphylococcus hominis = experiment: Minimum inhibitory concentration against Staphylococcus hominis L1070 evaluated in vitro; type: functional
Method in brief: as §2

Streptococcus pyogenes [10] = experiment: Minimum inhibitory concentration against Streptococcus pyogenes C203 evaluated in vivo(mouse); type: functional
Method in brief: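 Mice in groups of five were infected intraperitoneally with S. pyogenes C 203, with inoculum set so untreated animals die of septicemia within 48 h. A single subcutaneous treatment was given immediately after infection. ED₅₀ was calculated from the percentage surviving at each dose on day 7.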

[11] = Streptococcus pyogenes, read-out: MIC
[12] = Staphylococcus aureus, read-out: MIC
[13] = Streptococcus pneumoniae, read-out: MIC
[14] = Staphylococcus epidermidis, ATCC 12228, read-out: MIC

Row | Structure (SMILES) | ED50 (Streptococcus pyogenes [1]) [mg/kg] | MIC (Streptococcus pyogenes [2]; [11]) [µg/mL] | MIC (Staphylococcus aureus; [12]) [µg/mL] | MIC (Enterococcus faecalis) [µg/mL] | Ka [3] [M⁻¹] | MIC (Streptococcus pneumoniae; [13]) [µg/mL] | MIC [4, 14] [µg/mL] | Ka [5] [M⁻¹] | MIC [6] [µg/mL] | MIC (Staphylococcus warneri) [µg/mL] | MIC [7] [µg/mL] | MIC (Staphylococcus simulans [8]) [µg/mL] | MIC (Staphylococcus simulans [9]) [µg/mL] | MIC (Staphylococcus hominis) [µg/mL] | MIC [4] [µg/mL] | MIC (Streptococcus pyogenes [2]) [µg/mL] | MIC (Staphylococcus aureus) [µg/mL] | MIC (Streptococcus pneumoniae) [µg/mL] | ED50 (Streptococcus pyogenes [10]) [mg/kg]
1 | CCCCC/C=C/CCC(=O)N[C@@H]1[C@H](Oc2c3cc4cc2Oc2ccc(cc2Cl)CC2NC(=O)[C@H](N)c5ccc(O)c(c5)Oc5cc(O)cc(c5)C(NC2=O)C(=O)NC4C(=O)NC2C(=O)/N=C(\Cc4ccc(c(Cl)c4)O3)C(=O)N[C@H](C(=O)O)c3cc(O)cc(O[C@H]4O[C@H](CO)[C@@H](O)[C@@H](O)[C@@H]4O)c3-c3cc2ccc3O)O[C@@H](CO)[C@@H](O)[C@@H]1O (some centres not stated) | 0.35 | 0.063 (≈ 0.038 µM) | 0.5 (≈ 0.302 µM) | 1 (≈ 0.604 µM) | 60000 | 0.063 (≈ 0.038 µM) | 0.25 (≈ 0.151 µM) | 390000 | – | – | – | – | – | – | – | – | – | – | –
2 | CC(=O)N[C@@H]1[C@H](O[C@@H]2c3ccc(c(Cl)c3)Oc3cc4cc(c3O)Oc3ccc(cc3Cl)C[C@H]3NC(=O)[C@H](N)c5ccc(O)c(c5)Oc5cc(O)cc(c5)[C@H](NC3=O)C(=O)N[C@H]4C(=O)N[C@H]3C(=O)N[C@@H]2C(=O)N[C@H](C(=O)O)c2cc(O)cc(O[C@H]4O[C@H](CO)[C@@H](O)[C@@H](O)[C@@H]4O)c2-c2cc3ccc2O)O[C@@H](CO)[C@@H](O)[C@@H]1O | – | 0.5 (≈ 0.32 µM) | 0.25 (≈ 0.16 µM) | 2 (≈ 1.28 µM) | 90000 | 0.5 (≈ 0.32 µM) | 0.25 (≈ 0.16 µM) | 1200000 | – | – | – | – | – | – | – | – | – | – | –
3 | CCCCC/C=C/CCC(=O)N[C@@H]1[C@H](Oc2c3cc4cc2Oc2ccc(cc2Cl)[C@@H](O[C@@H]2O[C@@H](CO)[C@@H](O)[C@H](O)[C@@H]2NC(C)=O)[C@@H]2NC(=O)[C@H](NC(=O)[C@@H]4NC(=O)[C@H]4NC(=O)[C@@H](Cc5ccc(c(Cl)c5)O3)NC(=O)[C@H](N)c3ccc(O)c(c3)Oc3cc(O)cc4c3)c3ccc(O)c(c3)-c3c(O[C@H]4O[C@H](CO)[C@@H](O)[C@@H](O)[C@@H]4O)cc(O)cc3[C@@H](C(=O)O)NC2=O)O[C@@H](CO)[C@@H](O)[C@@H]1O | 0.18 | 0.063 (≈ 0.0336 µM) | 0.125 (≈ 0.0666 µM) | 0.125 (≈ 0.0666 µM) | 2.1e+06 | 0.063 (≈ 0.0336 µM) | 0.25 (≈ 0.133 µM) | 1600000 | 0.5 (≈ 0.266 µM) | 2 (≈ 1.07 µM) | 4 (≈ 2.13 µM) | 0.25 (≈ 0.133 µM) | 0.125 (≈ 0.0666 µM) | 0.25 (≈ 0.133 µM) | – | – | – | – | –
4 | N[C@H]1C(=O)NC2Cc3ccc(c(Cl)c3)Oc3cc4cc(c3O)Oc3ccc(cc3Cl)/C=C3\NC(=O)C(NC(=O)C4NC(=O)C(NC2=O)c2cc(O)cc(c2)Oc2cc1ccc2O)c1ccc(O)c(c1)-c1c(O)cc(O)cc1[C@@H](C(=O)O)NC3=O (stereo in doubt; 5) | – | 8 (≈ 6.77 µM) | 2 (≈ 1.69 µM) | 16 (≈ 13.5 µM) | < 100 | 8 (≈ 6.77 µM) | – | – | – | – | – | – | – | – | 0.5 (≈ 0.423 µM) | – | – | – | –
5 | N[C@H]1C(=O)NC2Cc3ccc(c(Cl)c3)Oc3cc4cc(c3O)Oc3ccc(cc3Cl)C/C3=N\C(=O)C(NC(=O)C4NC(=O)C(NC2=O)c2cc(O)cc(c2)Oc2cc1ccc2O)c1ccc(O)c(c1)-c1c(O[C@H]2O[C@H](CO)[C@@H](O)[C@@H](O)[C@@H]2O)cc(O)cc1[C@@H](C(=O)O)NC3=O (some centres not stated) | 5.8 | 2 (≈ 1.49 µM) | 0.25 (≈ 0.186 µM) | 1 (≈ 0.745 µM) | 61000 | 2 (≈ 1.49 µM) | 0.5 (≈ 0.372 µM) | 380000 | – | – | – | – | – | – | – | – | – | – | –
6 | CC(=O)N[C@@H]1[C@H](O[C@@H]2c3ccc(c(Cl)c3)Oc3cc4cc(c3O)Oc3ccc(cc3Cl)C[C@H]3NC(=O)[C@H](N)c5ccc(O)c(c5)Oc5cc(O)cc(c5)[C@H](NC3=O)C(=O)N[C@H]4C(=O)N[C@H]3C(=O)N[C@@H]2C(=O)N[C@H](C(=O)O)c2cc(O)cc(O)c2-c2cc3ccc2O)O[C@@H](CO)[C@@H](O)[C@@H]1O | – | 0.5 (≈ 0.357 µM) | 0.5 (≈ 0.357 µM) | 1 (≈ 0.713 µM) | 32000 | 1 (≈ 0.713 µM) | 0.125 (≈ 0.0892 µM) | 2.6e+06 | – | – | – | – | – | – | – | – | – | – | –
7 | N[C@H]1C(=O)N[C@@H]2Cc3ccc(c(Cl)c3)Oc3cc4cc(c3O)Oc3ccc(cc3Cl)[C@@H](O)[C@@H]3NC(=O)[C@H](NC(=O)[C@@H]4NC(=O)[C@@H](NC2=O)c2cc(O)cc(c2)Oc2cc1ccc2O)c1ccc(O)c(c1)-c1c(O)cc(O)cc1[C@@H](C(=O)O)NC3=O [TEICOPLANIN AGLYCON] | 0.95 | 0.125 (≈ 0.104 µM) | 0.063 (≈ 0.0525 µM) | 0.125 (≈ 0.104 µM) | 30000 | 0.125 (≈ 0.104 µM) | 0.016 (≈ 0.0133 µM) | 2.5e+06 | 0.063 (≈ 0.0525 µM) | 0.25 (≈ 0.209 µM) | 0.125 (≈ 0.104 µM) | 0.063 (≈ 0.0525 µM) | 0.063 (≈ 0.0525 µM) | 0.063 (≈ 0.0525 µM) | – | – | – | – | –
8 | N[C@H]1C(=O)NC2Cc3ccc(c(Cl)c3)Oc3cc4cc(c3O)Oc3ccc(cc3Cl)/C=C3\NC(=O)C(NC(=O)C4NC(=O)C(NC2=O)c2cc(O)cc(c2)Oc2cc1ccc2O)c1ccc(O)c(c1)-c1c(O)cc(O)cc1[C@@H](C(=O)O)NC3=O (stereo in doubt; 4) | – | – | – | – | < 100 | – | – | < 100 | – | – | – | – | – | – | 0.125 (≈ 0.106 µM) | 4 (≈ 3.39 µM) | 1 (≈ 0.847 µM) | 4 (≈ 3.39 µM) | –
9 | N[C@H]1C(=O)NC2Cc3ccc(c(Cl)c3)Oc3cc4cc(c3O)Oc3ccc(cc3Cl)C/C3=N\C(=O)C(NC(=O)C4NC(=O)C(NC2=O)c2cc(O)cc(c2)Oc2cc1ccc2O)c1ccc(O)c(c1)-c1c(O)cc(O)cc1[C@@H](C(=O)O)NC3=O (some centres not stated) | – | 1 (≈ 0.847 µM) | 0.25 (≈ 0.212 µM) | – | – | 1 (≈ 0.847 µM) | 0.125 (≈ 0.106 µM) | 100000 | 0.125 (≈ 0.106 µM) | 1 (≈ 0.847 µM) | 0.5 (≈ 0.423 µM) | 0.125 (≈ 0.106 µM) | 0.125 (≈ 0.106 µM) | 0.125 (≈ 0.106 µM) | – | – | – | – | 5
